Compound activity as filed in PubChem BioAssay.
The list is not random: actives were taken first. Their share in the collection is about 4.3%.
MC4R ag barr = human MC4R agonism via beta-arrestin | P32245 | U2OS MC4R beta-arrestin complementation, luminescence; percent of melanotan II response, DMSO zero | activation, % at 8.9 µM | actives 0.98% (n = 360,000);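 active means activation above a per-plate cutoff, the mean activation of sample wells on that plate plus 3 SD, cut at about 8% in these data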
TAAR1 ag = human TAAR1 agonism; Q96RJ0; CHO RD-HGA16 TAAR1, Fluo-8 calcium fluorescence; vehicle wells 0%, saturating PEA agonist 100%; activation, % at 3 µM; actives 0.99% (n = 360,000); AID 624467;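 active means activation above the mean activation of all test compounds in the run plus 3 SD, cut at about 38% in these data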
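Assay system – CHO-derived RD-HGA16 cells with stable Gα16 and human TAAR1 · Compound dosing – one-point dosing at 3 µM (nominal) · Incubation – 17-24 h seeding, 75 min 37 °C dye, 30 min RT · Measured by – kinetic Fluo-8 calcium fluorescence · Control set – DMSO vehicle as 0%, PEA at EC100 as 100% · Repeats – single well for each compound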
m5-HT2A agonist = agonists of mouse serotonin 5-HT2A receptor (HTR2A) | actives 0.66% (n = 360,000) | AID 624169 | CHO-K1 mHTR2A beta-arrestin complementation, luminescence; percent of 30 µM serotonin response | activation, % at 7.6 µM | P35363;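 active means activation above a run cutoff, the mean activation of all tested compounds plus 3 SD, cut at about 14% in these data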;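 further: 0% = plate median of compound wells and 100% = 30 µM serotonin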
Target sequence (P35363 whole entry, looked up): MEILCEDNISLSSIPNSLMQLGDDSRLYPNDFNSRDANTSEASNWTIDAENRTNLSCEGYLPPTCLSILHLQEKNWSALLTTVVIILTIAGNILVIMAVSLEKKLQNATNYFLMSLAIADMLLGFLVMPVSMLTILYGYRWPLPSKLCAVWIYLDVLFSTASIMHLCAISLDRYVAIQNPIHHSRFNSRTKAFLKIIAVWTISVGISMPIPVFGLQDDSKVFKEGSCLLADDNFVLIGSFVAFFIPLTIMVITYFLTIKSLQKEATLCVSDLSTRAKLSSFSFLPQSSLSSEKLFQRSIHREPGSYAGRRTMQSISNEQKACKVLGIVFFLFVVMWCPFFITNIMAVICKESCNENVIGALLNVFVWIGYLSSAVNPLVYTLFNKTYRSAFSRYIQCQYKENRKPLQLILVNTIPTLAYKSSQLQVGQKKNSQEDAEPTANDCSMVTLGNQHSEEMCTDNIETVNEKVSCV
MC4R antagonist = antagonists of human melanocortin 4 receptor (MC4R); P32245; MC4R-expressing cells, MTII-stimulated cAMP, LANCE TR-FRET; inhibition, % at 6.5 µM; actives 0.48% (n = 360,000); AID 540295;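 active means inhibition above its plate's cutoff, the mean of tested wells on that plate plus 3 SD, cut at about 29% in these data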;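 further: 0% = Melanotan II alone and 100% = Melanotan II plus saturating MCL0020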
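Test system: U2OS cells stably expressing human melanocortin 4 receptor (MC4R); also added: Melanotan II challenge; compound: 6.5 µM single dose; timing: 30-min compound preincubation, 1-h Melanotan II challenge, 1-h detection, room temperature; signal: Eu-cAMP/anti-cAMP TR-FRET, emission 671 nm; repeats: one well per compound, no replicates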
TAAR1 antag = human TAAR1 antagonism. CHO RD-HGA16 TAAR1, Fluo-8 calcium fluorescence, antagonist. inhibition, % at 3 µM. AID 624466. actives 1.5% (n = 360,000);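 active means inhibition above a per-plate cutoff, the mean inhibition of test compounds on that plate plus 3 SD, cut at about 49% in these data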;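 further: 0% = DMSO plus EC80 beta-PEA response and 100% = DMSO alone without agonist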
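System: CHO RD-HGA16 cells bearing hTAAR1. Reagent: EC80 β-phenethylamine stimulus. Schedule: seeding 17-24 h prior, 75-min 37 °C, 30-min RT dye loading. Signal: Fluo-8 intracellular calcium dye fluorescence, real-time kinetic reads. Read-out: % inhibition from peak post-agonist over basal fluorescence ratio. Benchmarks: vehicle wells and EC80 agonist wells. Replicates: n of 1.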
Beta2AR agonist = activates human beta-2 adrenergic receptor causing internalization | P07550 | Am2.2-beta2AR cells, FAP receptor internalization, flow cytometry | response, % (no concentration beside the values) | actives 0.43% (n = 340,000) | AID 504454;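 active means response above a set limit, near 3 SD of response in nonfluorescent compounds, cut at about 42% in these data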
* = called active by the depositor; . = no result given.

SMILES	MC4R ag barr	TAAR1 ag	m5-HT2A agonist	MC4R antagonist	TAAR1 antag	Beta2AR agonist
Cc1ncc([N+](=O)[O-])n1CCO	-0.2	0.4	7.3	-2.8	-9.4	-0.6
Cn1cnc(S(=O)(=O)Nc2ccccc2C(=O)NCC2CC2)c1	-0.7	1.9	-0.6	-2.2	-2.6	-2.6
COc1ccc(-c2ccc3c(n2)CCCN3S(=O)(=O)c2ccc(C#N)cc2)cc1	.	0.9	.	.	-28.9	.
Cc1cccc(C)c1OCC(=O)Nn1c(COc2ccccc2)nc2ccccc2c1=O	1.3	6.5	-7.2	-4.7	51.1*	4.8
O=C(CC1CC2CCC1C2)N1CCN(S(=O)(=O)c2ccc(F)cc2)CC1 (configuration not stated)	2.1	2.5	1.0	4.5	7.7	.
c1ccc2[nH]c(CCCCc3nc4ccccc4[nH]3)nc2c1	-0.6	37.9*	-6.9	0.3	-1.2	-12.3
OCC1(CCc2ccccc2)CCN(Cc2cccn2-c2cccnc2)CC1	-1.2	4.2	-0.4	3.8	16.8	2.6
O=C(CNC(=O)c1ccco1)N=Nc1c(O)[nH]c2ccc(Br)cc12	1.8	38.3*	-0.4	-11.5	-26.2	-6.5
Cc1cc(C)c2sc(N(CCCN(C)C)C(=O)c3ccc(S(=O)(=O)N4CCc5ccccc5C4)cc3)nc2c1	39.5*	.	0.3	-0.9	.	50.6*
COc1ccc(/C=C/C(=O)NC(=S)Nc2ccccc2)cc1OC	9.1*	1.2	4.8	15.9	10.8	7.9
CN(C)CCn1c2ccccc2c2nc3ccc([N+](=O)[O-])cc3cc21	8.3*	0.3	-7.9	-6.9	4.8	-0.5
CSc1ccc(NC(=O)NN(c2ccccc2)C2CCS(=O)(=O)C2)cc1 (configuration not stated)	-2.1	1.0	-0.7	1.5	-6.3	.
CNC(=O)Nc1ccc2snnc2c1	-0.2	2.2	-6.8	8.0	-13.4	-1.5
Cc1cc(C)cc(NC(=S)N2CCC(c3nc4ccccc4s3)CC2)c1	8.5*	5.0	5.6	-3.5	4.4	-2.2
COc1ccccc1C(=O)NC(=S)N1CCCc2ccccc21	-1.6	-1.2	-0.9	5.5	-16.1	-3.9
N#CC(C#N)=C1C=CC=CN1/C(=C\c1ccco1)C(=O)c1ccc(Br)cc1	-3.8	4.8	5.2	27.8	37.2	74.8*
COc1ccc(N(C)S(=O)(=O)c2cccc(C(=O)Nc3nnc(C)s3)c2)cc1	-1.8	0.6	-1.0	5.7	-8.8	0.1
C=CCn1c(SCCC)nc(O)cc1=O	-0.6	60.5*	-2.6	-1.0	-17.0	8.0
O=C(COC(=O)CNC(=O)c1cccc([N+](=O)[O-])c1)Nc1ccccc1OC(F)F	1.7	3.2	-0.2	13.3	3.7	8.6
COC(=O)c1ccc(Cn2c(C)c(C(=O)Nc3cccc(Oc4ccccc4)c3)sc2=O)o1	1.4	11.2	-4.7	4.2	48.7*	.
CCc1ccc(CN(C)C(=O)c2cc(COc3cccc4cnccc34)on2)cc1	-0.8	1.9	-3.4	7.4	50.7*	-6.4
COc1cccc(-c2nc(N3CCCCC3C)c3ccccc3n2)c1O (configuration not stated)	-0.1	4.2	-3.6	19.0	-22.4	0.5
CC(OC(=O)/C=C/c1ccccc1)C(=O)Nc1cccc(C#N)c1 (configuration not stated)	-2.1	4.4	2.4	6.3	13.2	-4.8
O=C(COC(=O)C1CC2C=CC1C2)Nc1cccc(S(=O)(=O)N2CCCCCC2)c1 (configuration not stated)	2.5	8.3	4.8	11.8	67.7*	3.7
O=C1NC(=S)/C(=C\c2ccc(-c3ccccc3Cl)o2)S1	-0.4	9.5	-0.7	7.8	50.1*	19.8
SMILES	MC4R ag barr	TAAR1 ag	m5-HT2A agonist	MC4R antagonist	TAAR1 antag	Beta2AR agonist
CCOC(=O)C1=C(Cc2ccc(F)cc2)C(=O)c2ccccc2C1=O	3.7	30.8	0.9	9.5	51.9*	-167.7
COc1ccc(/C=N/NC(=O)c2ccc(NC(=O)c3cccc([N+](=O)[O-])c3)cc2)c(OC)c1	-2.0	10.3	-1.4	4.3	30.6	6.4
C=CCc1ccc(OCC(O)COc2ccc(CC=C)cc2OC)c(OC)c1	8.7*	2.9	3.2	11.9	34.8	3.2
O=C(COC(=O)/C=C/c1cccc(C(F)(F)F)c1)NC(=O)NCc1ccccc1	5.2	-0.2	3.9	-2.7	-2.6	-4.8
Cc1c(C(=O)N/N=C/c2cccc(O)c2)nnn1-c1nonc1N	-3.8	4.2	9.5	12.6	16.0	-8.4
Cc1oc2c(C)c(O)ccc2c(=O)c1-c1cnn(-c2ccccc2)c1	28.6*	4.2	4.7	2.9	-3.0	-9.3
O=C(NCCN1CCOCC1)c1ccc(NC(=O)c2ccc(Br)o2)cc1	.	0.5	-8.9	.	11.4	.
CC1=C(C(=O)N2CCCCCC2)CC(CC(=O)NC2CC2)C(=O)N1Cc1ccccc1 (configuration not stated)	.	4.7	-1.6	.	-8.0	.
O=C(CSc1nc2c(cnn2-c2ccc(F)cc2)c(=O)[nH]1)N1CCOCC1	-1.9	10.3	4.8	2.1	-3.5	3.1
CCOc1ccc(-c2nnn(CC(=O)NCc3ccc4c(c3)OCO4)n2)cc1	9.3*	-3.6	7.0	-2.3	-7.0	6.0
Cc1ccc(-c2cc(C(=O)NNC(=O)c3csc(N4CCOCC4)n3)c3ccccc3n2)cc1	-1.6	14.5	-10.2	5.3	42.7	17.2
S=C(NCCSCc1ccc(Cl)c(Cl)c1)Nc1ccccc1	2.8	4.0	-2.4	4.4	45.6	47.4*
COC(=O)Nc1ccc(SCC(=O)c2cccc([N+](=O)[O-])c2)cc1	-1.8	1.2	0.7	-21.4	27.8	2.0
S=C(Nc1ccc(Cl)cc1)c1nc2ccccc2s1	8.6*	5.5	-0.2	-2.7	-14.1	-8.2
